In the library only some 2.8% were active in any assay of this set; here they are far more common.
PAFAH2 inh: inhibitors of human PAFAH2. recombinant PAFAH2, FP-rhodamine activity probe, fluorescence polarization. inhibition, % at 3.39 µM. 0.99% of 340,000 active;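 active = inhibition above the mean over all tested compounds plus 3 SD, cut at about 30% in these data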;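 also: inhibitors block probe labeling of enzyme so polarization drops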
PAFAH1B3 FP inh: PAFAH1B3 (human) inhibition; inhibition, % at 3.39 µM; recombinant PAFAH1B3, FP-rhodamine probe, fluorescence polarization; 0.28% of 340,000 active; AID 492972; Q15102;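 active = inhibition above the screen-wide average of all tested compounds plus 3 SD, cut at about 25% in these data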
pPAFAH inh: pPAFAH (human) enzyme inhibition; inhibition, % at 3.39 µM; recombinant pPAFAH, FP-rhodamine probe fluorescence polarization; 1.5% of 330,000 active; AID 463082;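 active = inhibition above the mean inhibition across the screen plus 3 SD, cut at about 25% in these data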;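 also: inhibitors block binding of the rhodamine activity-based probe so polarization drops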
ARFGAP1 inh: rat ARFGAP1 inhibition; 0.26% of 360,000 active; Q62848; Arfgap1-stimulated ARF1 GTP hydrolysis, GDP FP detection; inhibition, % at 16.5 µM;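 active = inhibition above a per-plate limit, mean inhibition of low control wells plus 3 SD, cut at about 25% in these data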
Target sequence (Q62848 1-136 limits assumed): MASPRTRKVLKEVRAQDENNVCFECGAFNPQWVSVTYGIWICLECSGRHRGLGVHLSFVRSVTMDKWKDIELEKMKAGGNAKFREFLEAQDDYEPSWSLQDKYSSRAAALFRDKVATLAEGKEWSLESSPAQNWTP
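Material: truncated rat Arfgap1 GAP domain; Incubation: compound-enzyme preincubation 20 min, reaction 120 min, detection 60 min, 25 °C; Read-out: percent inhibition of Arfgap1-stimulated GTP hydrolysis; Technique: FP, GDP Alexa 633 tracer displaced from anti-GDP antibody, 620/688 nm; Controls: No-Arfgap1 wells (100%) versus DMSO full-reaction wells (0%); Replication: single well per compound.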
ASAP1 inh: inhibitors of human ASAP1 ArfGAP activity | Q9ULH1 | ASAP1-stimulated ARF1 GTP hydrolysis, GDP FP detection | inhibition, % at 16.5 µM | 0.19% of 360,000 active; in the data active = inhibition above about 25%
Target sequence (Q9ULH1 325-724 limits assumed): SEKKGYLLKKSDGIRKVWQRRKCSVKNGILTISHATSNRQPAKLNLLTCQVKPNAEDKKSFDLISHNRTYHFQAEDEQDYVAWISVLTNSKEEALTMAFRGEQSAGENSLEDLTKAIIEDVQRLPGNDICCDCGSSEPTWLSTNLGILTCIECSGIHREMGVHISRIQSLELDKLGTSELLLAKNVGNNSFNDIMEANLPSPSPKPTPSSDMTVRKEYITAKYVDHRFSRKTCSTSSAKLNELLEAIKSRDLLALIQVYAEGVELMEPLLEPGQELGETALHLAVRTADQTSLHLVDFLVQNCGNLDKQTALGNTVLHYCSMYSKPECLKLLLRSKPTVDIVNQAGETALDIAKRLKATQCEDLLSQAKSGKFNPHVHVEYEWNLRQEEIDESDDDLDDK
PAFAH1B2 FP inh: blocks human PAF acetylhydrolase 1b catalytic subunit 2; recombinant PAFAH1B2, FP-rhodamine activity probe, fluorescence polarization; AID 492953; inhibition, % at 3.39 µM; 1.2% of 340,000 active;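 active = inhibition above the mean of all tested compounds plus 3 SD, cut at about 24% in these data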
Target sequence (P68402 whole entry, looked up): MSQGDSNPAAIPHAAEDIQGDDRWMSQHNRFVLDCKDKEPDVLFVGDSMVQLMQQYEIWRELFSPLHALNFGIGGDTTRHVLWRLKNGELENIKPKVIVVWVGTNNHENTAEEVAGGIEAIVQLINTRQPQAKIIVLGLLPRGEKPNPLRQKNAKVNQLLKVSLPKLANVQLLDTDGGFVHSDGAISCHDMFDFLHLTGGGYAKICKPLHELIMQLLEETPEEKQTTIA
PAFAH1B3 conf FP: confirmation of human PAFAH1B3 inhibitors; shares compounds with PAFAH1B3 FP inh; recombinant PAFAH1B3, FP-Rh activity-based probe, fluorescence polarization; inhibition, % at 3.39 µM; 30% of 390 active;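 active = average inhibition over triplicate runs above the hit cutoff set in the earlier primary screen, cut at about 25% in these data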
Large screens that a line does not name were inactive (follow-up assays come after a bar, where shown).

COc1ccc(CCCNC(=O)C2CCC(=O)N(CCc3cccc(F)c3)C2)cc1 (centres undefined)	none
CC(C)CC(=O)NC(=S)Nc1ccc(N2CCN(C(=O)c3cccs3)CC2)cc1	none
COc1cccc(NC(=O)C2CCCO2)c1 (centres undefined)	none
N#CCCN(Cc1cccs1)C(=O)Nc1ccc(F)cc1	none
Cc1ccc(C)c(SCC(=O)NC(=O)NCc2ccccc2)c1	none
O=C(COC(=O)CN1C(=O)C2CCCCC2C1=O)Nc1c(Cl)cccc1Cl (centres undefined)	none
CN(C(=O)c1ccc(NC(=O)Cc2ccccc2)cc1)c1ccccc1	none
Cc1ccc(NC(=O)NNC(=O)c2cc3ccccc3cc2O)cc1	PAFAH1B3 FP inh 46 | PAFAH1B3 conf FP 76
COc1cc(C(=O)C(=O)N2CCN(c3ccc(C)cc3)CC2)cc2ccccc12	none (no result: PAFAH2 inh, PAFAH1B3 FP inh, pPAFAH inh, PAFAH1B2 FP inh)
COc1ccc(C(=O)OCC(=O)c2c(N)n(C)c(=O)n(C)c2=O)c(OC)c1OC	PAFAH1B3 FP inh 26 | PAFAH1B3 conf FP inactive
COc1cc(OC)c(NC(=O)NNC(=O)C(=O)NC2CC2)cc1Cl	none (no result: PAFAH2 inh, PAFAH1B3 FP inh, pPAFAH inh, PAFAH1B2 FP inh)
O=C(COC(=O)c1ccc([N+](=O)[O-])s1)Nc1ncc(C(F)(F)F)cc1Cl	PAFAH1B3 FP inh 30 | PAFAH1B3 conf FP inactive
NS(=O)(=O)c1cccc(NC(=O)COC(=O)c2ccc(S(=O)(=O)N3CCOCC3)cc2)c1	none (no result: pPAFAH inh)
Cn1c(SCC(=O)NC2CCCCC2)nc2c(c1=O)SCC2	none (no result: PAFAH2 inh, PAFAH1B3 FP inh, pPAFAH inh, PAFAH1B2 FP inh)
COc1ccc(/C=C/C(=O)NC(=S)Nc2cc([N+](=O)[O-])ccc2O)cc1OC	PAFAH1B3 FP inh 35 | PAFAH1B3 conf FP 31
COc1ccc(CNC(=O)c2c(C)oc3c2C(=O)c2ccccc2C3=O)cc1	PAFAH1B3 FP inh 37 | PAFAH1B3 conf FP inactive
Cc1cc(-c2cc(NC(=O)Cc3c(C)[nH]c4ccccc34)ccc2Nc2cccnc2)ccc1F	none (no result: PAFAH2 inh, PAFAH1B3 FP inh, pPAFAH inh, PAFAH1B2 FP inh)
Cc1ccsc1C(=O)OCc1nc2ccsc2c(=O)[nH]1	none
CCOc1ccc(C(C(=O)NCC2CCCO2)N(C(=O)c2snc(C(N)=O)c2N)c2ccc3c(c2)OCCO3)cc1 (centres undefined)	none
O=C1NC(Cc2ccc(O)cc2)c2nc3ccccc3c(=O)n2-c2ncccc21 (centres undefined)	none (no result: PAFAH2 inh, PAFAH1B3 FP inh, pPAFAH inh, PAFAH1B2 FP inh)
CCc1ccc(/C=C/C(=O)C2C(=O)c3ccccc3C2=O)cc1	PAFAH1B3 FP inh 28 | PAFAH1B3 conf FP inactive
CCOc1cc(/C=N/n2cnnc2)ccc1OCC(=O)Nc1ccccc1OC	none
COc1ccc(CCCNC(=O)C2(C)Cc3c(-c4cccc(C(N)=O)c4)ccnc3O2)cc1 (centres undefined)	none (no result: PAFAH2 inh, PAFAH1B3 FP inh, pPAFAH inh, PAFAH1B2 FP inh)
COc1cc(C2Nc3cccc4cccc(c34)N2)cc(OC)c1O	PAFAH1B3 FP inh 35 | PAFAH1B3 conf FP inactive
Cc1cc(NC(=O)CSc2nnc(-c3ccccc3F)n2C)no1	none
COC(=O)c1ccc(OC(=O)c2ccco2)cc1	none
CC1(c2nnc(-c3ccncc3)o2)CC(c2ccc(F)cc2)=NO1 (centres undefined)	PAFAH1B3 FP inh 26 | PAFAH1B3 conf FP inactive
COCCNC(=S)N(C)[C@H]1C[C@H]2c3[nH]c4cccc(-c5ccccc5)c4c3CCN2C(=O)[C@H]1[C@H](C)O	none (no result: PAFAH2 inh, PAFAH1B3 FP inh, pPAFAH inh, PAFAH1B2 FP inh)
CC(=O)c1c(C)oc2c1C(=O)c1ccccc1C2=O	PAFAH1B3 FP inh 28 | PAFAH1B3 conf FP inactive
N#Cc1cc2c(nc1SCC(=O)N1CCOCC1)CCCCC2	PAFAH1B3 FP inh 26 | PAFAH1B3 conf FP inactive
COc1ccc(CNC(=O)CC[C@H]2O[C@@H](n3cc(C)c(=O)[nH]c3=O)C[C@@H]2O)cc1	none (no result: PAFAH2 inh, PAFAH1B3 FP inh, pPAFAH inh, PAFAH1B2 FP inh)
Cc1ccc(-n2c(C)cc(C(=O)NS(=O)(=O)c3ccc(C)cc3)c2C)cc1	PAFAH1B3 FP inh 52 | PAFAH1B3 conf FP 36
Cc1cccc(Nc2nnc(SCC(=O)Nc3ccc(C(=O)O)cc3)s2)c1	none
COc1cccc2c1OCC(C(=O)Nc1nccs1)=C2	none
CCc1cc[n+](C2=C([O-])c3ccccc3C(=O)/C2=N\S(=O)(=O)c2cccs2)cc1	PAFAH1B3 FP inh 41 | PAFAH1B3 conf FP 31
CC(C)(C)c1ccc(CC(=O)N2CCC2(C)C(=O)NCc2cccs2)cc1 (centres undefined)	none (no result: PAFAH2 inh, PAFAH1B3 FP inh, pPAFAH inh, PAFAH1B2 FP inh)
Cc1ccc(-c2nc(C)sc2CC(=O)OCC(=O)Nc2cccc([N+](=O)[O-])c2)cc1	none
CCc1nnc(NC(=O)c2sc3nc4cc(C)ccc4cc3c2N)s1	PAFAH1B3 FP inh 27 | PAFAH1B3 conf FP inactive
Cc1cccc(NC(=O)NNC(=O)c2ccc3ccccc3c2O)c1	PAFAH1B3 FP inh 43 (no result: pPAFAH inh) | PAFAH1B3 conf FP 82
O=C(NN=c1c(=O)c2ccccc2c1=O)c1ccccc1	PAFAH1B3 FP inh 38 | PAFAH1B3 conf FP 32
CC(=O)Nc1ccc(-c2noc(-c3csc([C@@H]4C[C@H](O)[C@@H](CO)O4)n3)n2)cc1	none (no result: PAFAH2 inh, PAFAH1B3 FP inh, pPAFAH inh, PAFAH1B2 FP inh)
CCOC(=O)C#CC(CCc1ccccc1)OS(N)(=O)=O (centres undefined)	none
C=CCn1c(O)c(N=Nc2ccccc2O)c2ccccc21	PAFAH1B3 FP inh 26 | PAFAH1B3 conf FP inactive
O=C(O)c1ccc(Nc2nc(-c3ccc([N+](=O)[O-])cc3)nc3ccccc23)cc1	PAFAH1B3 FP inh 26 (no result: pPAFAH inh) | PAFAH1B3 conf FP inactive
O=C(C(=O)N1CCN(C(=O)OCc2ccccc2)CC1)c1cccs1	none (no result: PAFAH2 inh, PAFAH1B3 FP inh, pPAFAH inh, PAFAH1B2 FP inh)
CC(C)NC(=O)Cn1nnc(-c2ccccc2)c1COc1ccc2ccccc2c1	none (no result: PAFAH2 inh, PAFAH1B3 FP inh, pPAFAH inh, PAFAH1B2 FP inh)
O=C1c2ccccc2C(=O)c2c1oc(C(F)(F)F)c2C(=O)c1ccccc1	PAFAH1B3 FP inh 40 | PAFAH1B3 conf FP 27
CC(=C1C(=O)c2ccccc2C1=O)N1CCc2ccccc2C1	PAFAH1B3 FP inh 27 | PAFAH1B3 conf FP inactive
CC(C)n1cnc2c(NCc3ccccc3)cc(N[C@H](C)CO)cc21	PAFAH1B3 FP inh 43 (no result: ARFGAP1 inh, ASAP1 inh) | PAFAH1B3 conf FP 35
COc1ccccc1NC(=O)NNC(=O)c1cc2ccccc2cc1O	PAFAH1B3 FP inh 32 | PAFAH1B3 conf FP 45
COc1ccc2[nH]c(C(=O)N/N=C/c3ccc(O)cc3O)cc2c1	PAFAH1B3 FP inh 48 (no result: pPAFAH inh) | PAFAH1B3 conf FP inactive
Cc1ccc(C)c(NC(=O)CN(C)C(=O)c2ccccc2OCc2ccccc2Cl)c1	none
O=C1c2cccc3c([N+](=O)[O-])ccc(c23)C(=O)N1c1ccccn1	PAFAH1B3 FP inh 29 | PAFAH1B3 conf FP 39
O=C(NNC(=O)c1ccc2ccccc2c1O)NC1CCCCC1	PAFAH1B3 FP inh 30 (no result: pPAFAH inh) | PAFAH1B3 conf FP inactive
C[C@H](CO)N1C[C@H](C)[C@@H](CN(C)C(=O)Nc2ccc(C(F)(F)F)cc2)Oc2c(NC(=O)Cc3ccccc3)cccc2C1=O	none
COCCCN1C(=O)C(CC(=O)NC2CCCC2)CC(C(=O)N(C(C)C)C(C)C)=C1C (centres undefined)	none (no result: PAFAH2 inh, PAFAH1B3 FP inh, pPAFAH inh, PAFAH1B2 FP inh)
Cc1noc(C)c1COc1ccccc1C(=O)NC(C)c1ccc(F)cc1 (centres undefined)	none (no result: pPAFAH inh)
O=C(N1CCCCC1)C12CC3CC(C1)CC(C(=O)N1CCCCC1)(C3)C2	PAFAH1B3 FP inh 39 | PAFAH1B3 conf FP inactive
Cc1ccc(CNc2ccc(O)cc2)cc1	PAFAH1B3 FP inh 39 (no result: pPAFAH inh) | PAFAH1B3 conf FP inactive
COCCCNC(=O)c1ccc(CS(=O)(=O)c2ccc(Br)cc2)o1	PAFAH1B3 FP inh 29 | PAFAH1B3 conf FP inactive
